Data published in ChEMBL document CHEMBL1144782, “Isoindolo[2,1-a]quinoxaline derivatives, novel potent antitumor agents with dual inhibition of tubulin polymerization and topoisomerase I” (2008).
“And” between values parts separate entries of the source, which are not always exact repeats. Identical values can stand only once.

How the values were obtained:
[1] = test system: NCI-H226; assay: Antitumor activity against human NCI-H226 cells; assay type: functional
Method in brief: (§1)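 Run by the NCI in its in vitro disease-oriented screen of about 60 human tumour cell lines. For each line it reports pGI50 (50% net growth inhibition), pTGI (total growth inhibition) and pLC50 (50% net cell death), each as –log molar concentration. Where an effect was not reached within the tested range, the highest tested concentration was used.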

[2] = Antitumor activity against human NCI-H322 cells; assay type: functional; method in brief: as §1
[3] = test system: NCI-H460; assay: Antitumor activity against human NCI-H460 cells; assay type: functional; method in brief: as §1
[4] = test system: COLO 205; assay: Antitumor activity against human COLO205 cells; assay type: functional; method in brief: as §1
[5] = test system: HCT-15; assay: Antitumor activity against human HCT15 cells; assay type: functional; method in brief: as §1
[6] = test system: HT-29; assay: Antitumor activity against human HT29 cells; assay type: functional; method in brief: as §1
[7] = test system: SW-620; assay: Antitumor activity against human SW620 cells; assay type: functional
Method in brief: (§2)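 NCI 60-cell-line screen. Parameters were GI50 (50% net growth inhibition), TGI and LC50, each reported as –log molar concentration. Where an effect was not reached within the tested range, the highest tested concentration was used in the calculation.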

[8] = test system: SNB-75; assay: Antitumor activity against human SNB75 cells; assay type: functional; settings: Homo sapiens, SNB-75; method in brief: as §1
[9] = test system: Malme-3M; assay: Antitumor activity against human MALME3M cells; assay type: functional; method in brief: as §1
[10] = test system: SK-MEL-2; assay: Antitumor activity against human SKMEL2 cells; assay type: functional; method in brief: as §1
[11] = test system: OVCAR-3; assay: Antitumor activity against human OVCAR-3 cells; assay type: functional; method in brief: as §1
[12] = test system: 786-0; assay: Antitumor activity against human 786-0 cells; assay type: functional; method in brief: as §1
[13] = biological target: Tubulin (Sus scrofa) (UniProt P02554+P02550); assay: Inhibition of pig brain tubulin polymerization
Chain of Tubulin (Sus scrofa) (P02550 whole entry, looked up): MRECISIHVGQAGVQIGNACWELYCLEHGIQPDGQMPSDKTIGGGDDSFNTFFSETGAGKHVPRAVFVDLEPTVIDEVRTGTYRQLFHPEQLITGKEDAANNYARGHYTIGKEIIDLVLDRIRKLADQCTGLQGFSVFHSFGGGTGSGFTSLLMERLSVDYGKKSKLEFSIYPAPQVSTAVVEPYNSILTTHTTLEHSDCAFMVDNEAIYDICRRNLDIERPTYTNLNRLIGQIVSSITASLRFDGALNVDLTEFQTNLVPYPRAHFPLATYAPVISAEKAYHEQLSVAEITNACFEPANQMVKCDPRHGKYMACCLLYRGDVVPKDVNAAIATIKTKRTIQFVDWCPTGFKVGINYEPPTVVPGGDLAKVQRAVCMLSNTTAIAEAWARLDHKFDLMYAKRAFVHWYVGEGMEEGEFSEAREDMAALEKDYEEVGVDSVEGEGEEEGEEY
Chain of Tubulin (Sus scrofa) (P02554 whole entry, looked up): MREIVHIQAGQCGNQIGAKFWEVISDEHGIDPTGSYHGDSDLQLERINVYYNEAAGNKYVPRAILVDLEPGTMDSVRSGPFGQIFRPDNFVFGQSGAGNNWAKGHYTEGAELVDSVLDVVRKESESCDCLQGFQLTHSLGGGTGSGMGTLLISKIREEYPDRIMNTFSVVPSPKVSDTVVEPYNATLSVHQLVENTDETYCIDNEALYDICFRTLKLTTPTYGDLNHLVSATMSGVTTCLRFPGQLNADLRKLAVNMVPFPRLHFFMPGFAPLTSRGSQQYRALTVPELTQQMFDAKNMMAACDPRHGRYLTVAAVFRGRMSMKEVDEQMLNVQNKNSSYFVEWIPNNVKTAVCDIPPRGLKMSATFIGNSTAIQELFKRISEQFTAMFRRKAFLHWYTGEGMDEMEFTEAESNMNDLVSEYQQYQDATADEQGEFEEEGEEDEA

[14] = test system: BT-549; assay: Antitumor activity against human BT549 cells; assay type: functional; method in brief: as §1
[15] = test system: MCF7; assay: Cell viability against human MCF7 cells at 10 uM; assay type: functional
[16] = test system: CCRF-CEM; assay: Antitumor activity against human CCRF-CEM cells; assay type: functional; method in brief: as §1
[17] = test system: EKVX; assay: Antitumor activity against human EKVX cells; assay type: functional; method in brief: as §1
[18] = test system: SN12C; assay: Antitumor activity against human SN12C cells; assay type: functional; method in brief: as §1
[19] = test system: TK-10; assay: Antitumor activity against human TK10 cells; assay type: functional; method in brief: as §2
[20] = test system: PC-3; assay: Antitumor activity against human PC3 cells; assay type: functional; method in brief: as §1
[21] = test system: DU-145; assay: Antitumor activity against human DU145 cells; assay type: functional; method in brief: as §1
[22] = test system: NCI/ADR-RES; assay: Antitumor activity against human NCI/ADR-RES cells; assay type: functional; method in brief: as §1
[23] = test system: MCF7; assay: Growth inhibition of human MCF7 cells after 72 hrs by MTT assay; assay type: functional; settings: MCF7, 72 h
Method in brief: (§3)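 Growth inhibition by MTT after 72 h incubation. Resistant sublines: LoVoDoxo and MCF-7 MDR were kept in 0.1 µg/mL doxorubicin; CEMVbl-100 was selected against vinblastine. GI50 given as mean ± SEM of three independent experiments. Resistance index is resistant-line GI50 over parental GI50.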

[24] = test system: MCF7; assay: Growth inhibition of human multidrug-resistant MCF7 cells after 72 hrs by MTT assay; assay type: functional; settings: MCF7, 72 h; method in brief: as §3
[25] = test system: MCF7; assay: Resistance index, Ratio of GI50 for human multidrug-resistant MCF7 cells to GI50 for human MCF7 cells; assay type: functional; method in brief: as §3
[26] = test system: CCRF-CEM; assay: Growth inhibition of human CEM cells after 72 hrs by MTT assay; assay type: functional; method in brief: as §3
[27] = read-out: Log LC50 (the source's name) (converted)

SMILES: Cc1cc2[nH]c(=O)c3c4ccccc4cn3c2cc1C
- GI50 [1]: 15.1 µM
- LC50 (50% net cell kill) [1]: 89.1 µM
- TGI ([1]; read-out: pTGI (converted)): 36.3 µM
- GI50 [2]: 16.6 µM
- LC50 (50% net cell death) [2]: 55 µM
- TGI ([2]; read-out: pTGI (converted)): 30.2 µM
- GI50 [3]: 4.47 µM
- CC50 [3, 27]: 63.1 µM
- TGI ([3]; read-out: pTGI (converted)): 20.4 µM
- GI50 [4]: 15.1 µM
- LC50 [4]: > 100 µM
- TGI ([4]; read-out: pTGI (converted)): > 100 µM
- GI50 [5]: 6.17 µM
- CC50 [5, 27]: 61.7 µM
- TGI ([5]; read-out: pTGI (converted)): 21.9 µM
- GI50 [6]: 6.03 µM
- LC50 [6]: > 100 µM
- TGI ([6]; read-out: pTGI (converted)): > 100 µM
- GI50 [7]: 3.8 µM
- CC50 [7, 27]: > 100 µM
- TGI ([7]; read-out: pTGI (converted)): 33.1 µM
- GI50 [8]: 15.5 µM
- LC50 [8]: 58.9 µM
- TGI ([8]; read-out: pTGI (converted)): 30.2 µM
- GI50 [9]: 22.4 µM
- CC50 [9, 27]: 63.1 µM
- TGI ([9]; read-out: pTGI (converted)): 37.2 µM
- GI50 [10]: 18.2 µM
- LC50 [10]: 66.1 µM
- TGI ([10]; read-out: pTGI (converted)): 34.7 µM
- GI50 [11]: 13.8 µM
- LC50 (50% net cell death) [11]: 57.5 µM
- TGI ([11]; read-out: pTGI (converted)): 28.2 µM
- GI50 [12]: 10.7 µM
- CC50 [12, 27]: 47.9 µM
- TGI ([12]; read-out: pTGI (converted)): 22.9 µM
- Activity [13]: > 10 µM
- GI50 [14]: 19.5 µM
- LC50 (50% net cell kill) [14]: 85.1 µM
- TGI ([14]; read-out: pTGI (converted)): 40.7 µM
- Activity [15]: 0%
- GI50 [16]: 10 µM
- LC50 [16]: 97.7 µM
- TGI ([16]; read-out: pTGI (converted)): 30.9 µM
- GI50 [17]: 13.5 µM
- LC50 (50% net cell kill) [17]: 75.9 µM
- TGI ([17]; read-out: pTGI (converted)): 31.6 µM
- GI50 [18]: 6.03 µM
- LC50 [18]: 56.2 µM
- TGI ([18]; read-out: pTGI (converted)): 20.4 µM
- GI50 [19]: 20 µM
- CC50 [19, 27]: 58.9 µM
- TGI ([19]; read-out: pTGI (converted)): 33.9 µM
- GI50 [20]: 12 µM
- LC50 (50% net cell death) [20]: 53.7 µM
- TGI ([20]; read-out: pTGI (converted)): 25.7 µM
- GI50 [21]: 13.8 µM and 30.2 µM
- CC50 ([21]; Homo sapiens, DU-145, read-out: Log LC50 (the source's name) (converted)): 64.6 µM
- GI50 [22]: 13.5 µM
- LC50 [22]: 74.1 µM
- TGI ([22]; read-out: pTGI (converted)): 31.6 µM
- GI50 [23]: 5.1 µM
- GI50 [24]: 9.2 µM
- RatioGI50 [25]: 1.8
- GI50 [26]: 15.5 µM
